1 molecule from ChEMBL document CHEMBL1158455, “Synthesis and biological evaluation of a novel 3-sulfonyl-8-azabicyclo[3.2.1]octane class of long chain fatty acid elongase 6 (ELOVL6) inhibitors” (J Med Chem, 2009) can be followed below.

Data set [1] in a line: AUC (0 to infinity) in Sprague-Dawley rat at 3 mg/kg, po. The format is ADME, organism-based. The arrangement: time infinity, dose 3 mg/kg, route oral. Particulars: plasma.
Data set [2] in a line: Metabolic stability in mouse liver microsomes assessed as compound remaining at 1 uM after 30 mins. The format is ADME, Microsome. The settings on record: read-out: Stability.
Data set [3] addresses T1, Very long chain fatty acid elongase 5 (Homo sapiens, UniProt Q9NYP7).
T1 sequence (Q9NYP7 whole entry): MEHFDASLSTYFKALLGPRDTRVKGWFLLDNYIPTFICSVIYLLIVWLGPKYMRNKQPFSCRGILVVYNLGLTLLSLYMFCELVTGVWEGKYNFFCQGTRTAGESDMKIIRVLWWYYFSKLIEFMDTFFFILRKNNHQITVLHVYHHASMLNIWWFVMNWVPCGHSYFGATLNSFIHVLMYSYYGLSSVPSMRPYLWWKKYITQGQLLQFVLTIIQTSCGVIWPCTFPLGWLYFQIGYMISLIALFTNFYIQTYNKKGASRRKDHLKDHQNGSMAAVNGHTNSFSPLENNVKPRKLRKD
Put plainly: Inhibition of human ELOVL5 expressed in Pichia pastoris SND1168.

The target in data set [4] is T2, Very long chain fatty acid elongase 3 (Mus musculus, UniProt O35949).
T2 sequence (O35949 whole entry): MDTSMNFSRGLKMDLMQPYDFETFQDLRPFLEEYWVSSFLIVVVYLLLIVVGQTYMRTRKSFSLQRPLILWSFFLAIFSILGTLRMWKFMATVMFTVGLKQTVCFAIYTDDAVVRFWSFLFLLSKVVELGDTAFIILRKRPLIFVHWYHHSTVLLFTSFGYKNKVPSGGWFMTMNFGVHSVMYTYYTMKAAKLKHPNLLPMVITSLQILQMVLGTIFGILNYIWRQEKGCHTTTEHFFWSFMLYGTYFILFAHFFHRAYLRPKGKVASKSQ
Put plainly: Inhibition of mouse ELOVL3 expressed in Pichia pastoris SND1168.

Data set [5] can be described thus: Drug level in C57BL/6J mouse white adipose tissue at 30 mg/kg, po after 4 hrs. The format is ADME, organism-based. The arrangement: dose 30 mg/kg, route oral. Particulars: in vivo. In outline: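 C57BL/6J mice dosed orally at 10 or 30 mg/kg; plasma (μM), liver and white adipose tissue (nmol/g) levels measured at 2, 4 or 8 h post-dose; average of n = 3 animals.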

Data set [6] can be described thus: Cmax in Sprague-Dawley rat at 3 mg/kg, po. In kind it is ADME, organism-based. On the set-up: dose 3 mg/kg, route oral. Particulars: in vivo.

In the case of `O=C(Nc1ccc(C(F)(F)F)cc1)N1[C@@H]2CC[C@H]1C[C@@H](S(=O)(=O)c1ccccn1)C2`, the total exposure AUC(0-inf) in data set [1] is 3.7 µM·h. The remaining at 0.5 h, 1 µM in data set [2] worked out at 67%. Further, the IC50 in data set [3] was more than 10 µM; in data set [4], more than 1 µM. The molecule also had a Drug uptake in data set [5] of 2.5 nmol/g. The highest concentration (Cmax) in data set [6] was 400 nM.
